Molecules are shown by their SMILES.

As usually defined, the IC50 is the concentration that inhibits the measured activity by half. A word on the inhibition: it is the drop in the measured response relative to a control, in per cent.

The target of assay [1] is T1, Prostaglandin G/H synthase 2 (Homo sapiens, UniProt P35354).
T1 sequence (P35354 whole entry): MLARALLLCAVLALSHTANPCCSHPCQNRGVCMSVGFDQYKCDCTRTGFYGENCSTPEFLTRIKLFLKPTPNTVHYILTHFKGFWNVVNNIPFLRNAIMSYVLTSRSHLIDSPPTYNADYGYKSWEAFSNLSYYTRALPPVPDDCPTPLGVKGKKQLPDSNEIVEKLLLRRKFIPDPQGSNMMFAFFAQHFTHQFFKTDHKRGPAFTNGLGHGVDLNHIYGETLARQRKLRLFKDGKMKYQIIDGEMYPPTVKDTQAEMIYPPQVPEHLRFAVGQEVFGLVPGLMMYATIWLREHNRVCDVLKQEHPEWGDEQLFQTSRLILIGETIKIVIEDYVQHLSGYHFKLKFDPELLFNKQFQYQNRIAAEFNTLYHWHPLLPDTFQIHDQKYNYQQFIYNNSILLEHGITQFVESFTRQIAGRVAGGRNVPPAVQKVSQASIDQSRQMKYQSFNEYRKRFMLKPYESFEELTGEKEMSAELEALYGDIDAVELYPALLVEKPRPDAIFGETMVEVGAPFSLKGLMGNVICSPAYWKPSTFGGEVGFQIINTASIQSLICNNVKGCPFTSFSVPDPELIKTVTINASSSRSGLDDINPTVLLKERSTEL
In words: Inhibition of COX2 in LPS-stimulated human whole blood assessed as inhibition of PGE2 production by […]. Format: tissue-based. The gist of the method:
(§1)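 Heparinized (10 IU) whole blood from young healthy volunteers, drawn 48 h after 300 mg oral aspirin to suppress platelet COX-1. 1 ml aliquots; compound added in DMSO (final 10 µM) before LPS 10 µg/ml, 24 h at 37 °C. Plasma stored at -70 °C, PGE2 by competitive peroxidase EIA at 450 nm (range 50–6400 pg/ml). Mean ± SEM, three experiments in triplicate.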

The target of assay [2] is T2, Nitric oxide synthase, inducible (Mus musculus) (UniProt P29477).
T2 sequence (whole entry): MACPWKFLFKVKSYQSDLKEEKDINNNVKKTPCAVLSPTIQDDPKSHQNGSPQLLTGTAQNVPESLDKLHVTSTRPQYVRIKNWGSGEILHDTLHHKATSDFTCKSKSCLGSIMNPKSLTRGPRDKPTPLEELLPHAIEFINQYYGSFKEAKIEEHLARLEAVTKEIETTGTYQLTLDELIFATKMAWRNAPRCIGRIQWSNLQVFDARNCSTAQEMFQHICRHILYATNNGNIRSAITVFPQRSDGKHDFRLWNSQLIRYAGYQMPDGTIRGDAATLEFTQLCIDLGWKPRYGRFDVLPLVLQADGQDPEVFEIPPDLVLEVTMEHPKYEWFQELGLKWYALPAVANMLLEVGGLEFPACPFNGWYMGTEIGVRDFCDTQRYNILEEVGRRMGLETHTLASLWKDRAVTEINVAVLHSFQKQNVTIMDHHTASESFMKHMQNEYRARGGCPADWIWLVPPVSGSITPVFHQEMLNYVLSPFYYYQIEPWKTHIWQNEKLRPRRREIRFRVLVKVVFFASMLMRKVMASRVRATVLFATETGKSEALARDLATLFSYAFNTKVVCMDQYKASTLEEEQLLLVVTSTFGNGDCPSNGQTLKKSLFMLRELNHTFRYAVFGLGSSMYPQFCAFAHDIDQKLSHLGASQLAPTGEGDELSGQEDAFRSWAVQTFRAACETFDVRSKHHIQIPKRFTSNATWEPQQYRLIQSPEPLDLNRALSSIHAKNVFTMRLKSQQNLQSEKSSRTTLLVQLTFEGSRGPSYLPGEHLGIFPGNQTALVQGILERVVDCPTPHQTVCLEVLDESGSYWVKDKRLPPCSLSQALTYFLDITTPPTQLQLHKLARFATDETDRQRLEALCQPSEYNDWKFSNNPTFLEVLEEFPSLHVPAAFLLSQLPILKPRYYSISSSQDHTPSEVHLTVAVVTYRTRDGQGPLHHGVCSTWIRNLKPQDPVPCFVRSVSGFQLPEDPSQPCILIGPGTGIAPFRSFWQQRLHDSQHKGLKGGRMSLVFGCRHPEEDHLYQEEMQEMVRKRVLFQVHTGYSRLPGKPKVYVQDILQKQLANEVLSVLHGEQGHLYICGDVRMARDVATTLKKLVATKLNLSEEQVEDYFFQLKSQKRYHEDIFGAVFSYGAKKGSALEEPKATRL
Description: Inhibition of iNOS in LPS-stimulated mouse J774 cells assessed as inhibition of nitric oxide generation at 10 uM. Type of assay: cell-based. Put shortly:
(§2)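 J774 cells plated at 2.5×10^5 cells/ml, adhered 24 h, then given LPS 5 µg/ml for 72 h with compound at 10 µM (DMSO vehicle). Supernatant nitrite measured by Griess reaction, 10 min at room temperature, absorbance at 550 nm against sodium nitrite standard (detection limit 1 µM). NGMMA 500 µM served as control. Mean ± SEM, three experiments in triplicate.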

Assay [3] concerns the target T3, Prostaglandin G/H synthase 2 (Homo sapiens) (UniProt P35354).
T3 sequence (whole entry): T1 sequence (P35354 whole entry)
The conditions noted are these: Blood, at 10 µM.

Assay [4] addresses T3, Prostaglandin G/H synthase 2 (Homo sapiens). Description: Activation of COX2 in LPS-stimulated human whole blood assessed as stimulation of PGE2 production at 10 uM […]. Type of assay: tissue-based. Put shortly: as §1
The target in assay [5] is T4, Prostaglandin G/H synthase 2 (Mus musculus) (UniProt Q05769).
T4 sequence (whole entry): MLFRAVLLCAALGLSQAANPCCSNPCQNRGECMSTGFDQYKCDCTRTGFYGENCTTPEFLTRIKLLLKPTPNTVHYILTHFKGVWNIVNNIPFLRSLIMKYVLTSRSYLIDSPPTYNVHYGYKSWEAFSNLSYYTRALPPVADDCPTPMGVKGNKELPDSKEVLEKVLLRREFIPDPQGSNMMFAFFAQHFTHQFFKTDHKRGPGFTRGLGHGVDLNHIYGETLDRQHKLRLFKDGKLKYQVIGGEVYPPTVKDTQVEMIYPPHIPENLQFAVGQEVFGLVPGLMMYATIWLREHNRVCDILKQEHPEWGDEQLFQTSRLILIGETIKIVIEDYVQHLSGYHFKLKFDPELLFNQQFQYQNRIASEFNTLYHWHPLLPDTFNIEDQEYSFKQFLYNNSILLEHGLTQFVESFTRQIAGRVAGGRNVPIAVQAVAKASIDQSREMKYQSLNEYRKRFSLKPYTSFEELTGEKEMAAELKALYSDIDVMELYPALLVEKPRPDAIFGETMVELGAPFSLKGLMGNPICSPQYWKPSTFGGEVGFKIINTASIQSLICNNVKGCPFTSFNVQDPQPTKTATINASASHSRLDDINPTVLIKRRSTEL
Description: Activation of COX2 in LPS-stimulated mouse J774 cells assessed as stimulation of PGE2 production by […]. Type of assay: cell-based. Set-up: concentration or dose not given beside the values. The gist of the method: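 Mouse J774 monocyte-macrophages in DMEM/10% FCS, plated at 2.5×10^5 cells/ml and adhered 24 h. Stimulated with LPS 5 µg/ml for 72 h with compound (10 µM, DMSO vehicle). Supernatant PGE2 by competitive peroxidase EIA at 450 nm (50–6400 pg/ml) against vehicle control. Mean ± SEM, three experiments in triplicate.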

Assay [6] addresses T2, Nitric oxide synthase, inducible (Mus musculus). Description: Activation of iNOS in LPS-stimulated mouse J774 cells assessed as stimulation of nitric oxide generation at 10 uM. Format: cell-based. Put shortly: as §2

As to `CC(Sc1nc2ccccc2c(=O)n1N)C(=O)O` (stereo unspecified), the IC50 in assay [1] came out at 5.8 µM. Moreover, the inhibition was determined as 50% in assay [2] and 88% in assay [3].

With `CS(=O)(=O)Nn1c(Sc2ccc([N+](=O)[O-])cc2[N+](=O)[O-])nc2sc(-c3ccccc3)cc2c1=O`, the IC50 in assay [1] turned out to be 3.4 µM. The inhibition in assay [2] and in assay [3] was 100% each time.

On to `CC(Sc1nc2c([nH]c3ccccc32)c(=O)n1N)C(=O)O` (stereo unspecified), for which the Activity in assay [4] came out at 28%; in assay [5], 180%; in assay [6], 35%.

As for `Nn1c(Sc2ccc([N+](=O)[O-])cc2[N+](=O)[O-])nc2sc(-c3ccccc3)cc2c1=O`, the results for the inhibition in assay [2] and in assay [3] were 60% and 75%, respectively.

With `Nn1c(SC(C(=O)O)c2ccccc2)nc2ccccc2c1=O` (stereo unspecified), the figures for the Activity in assay [4], in assay [5] and in assay [6] were 21%, 30% and 5%, respectively.

For the molecule `Cc1sc2nc(SC(C(=O)O)c3ccccc3)n(N)c(=O)c2c1C` (stereo unspecified), the Activity in assay [4] is 205%; in assay [5], 346%; in assay [6], 11%.

As for `COc1ccc2c(c1)c(CC(=O)O)c(C)n2C(=O)c1ccc(Cl)cc1`, the inhibition in assay [2] is 90%.

In the case of `Cc1ccc(-c2cc(C(F)(F)F)nn2-c2ccc(S(N)(=O)=O)cc2)cc1`, the inhibition in assay [2] is 96%.

Take `Nn1c(SC2CCCCC2)nc2sc(-c3ccccc3)cc2c1=O`: the inhibition in assay [2] was determined as 70%; in assay [3] it was 90%.

As to `Nn1c(SC(C(=O)O)c2ccccc2)nc2ccc(Br)cc2c1=O` (stereo unspecified), in assay [1], the IC50 is 7 µM. Besides, the figures for the inhibition in assay [2] and in assay [3] were 38% and 70%, respectively.

`CC(Sc1nc2c(sc3ccccc32)c(=O)n1N)C(=O)O` (stereo unspecified): the Activity came out at 6% in assay [4], 52% in assay [5] and 10% in assay [6].

For `Nn1c(SC(C(=O)O)c2ccccc2)nc2ccsc2c1=O` (stereo unspecified), in assay [2], the inhibition came to 55%.

Take `CC(Sc1nc2sc(-c3ccccc3)cc2c(=O)n1N)C(=O)O` (stereo unspecified): the Activity in assay [4] stood at 90%; in assay [5] it was 250%; in assay [6], 52%.

Source of the values: ChEMBL document CHEMBL1152748, “Inhibition of iNOS and COX-2 in human whole blood ex vivo and monocyte-macrophage J774 cells by a new group of aminothiopyrimidone derivatives” (Bioorg Med Chem, 2009).
